# Measured values from ChEMBL document CHEMBL2046284, “N-Pyridyl and Pyrimidine Benzamides as KCNQ2/Q3 Potassium Channel Openers for the Treatment of Epilepsy” (ACS Med Chem Lett, 2011).
# The source made the active and inactive calls. The rule behind the calls is not given here.
# Experiments:
# [1] = biological target: Voltage-gated potassium channel, KQT; KCNQ2(Kv7.2)/KCNQ3(Kv7.3) (Homo sapiens, UniProt O43525+O43526); experiment: Agonist activity at KCNQ2/KCNQ3 expressed in CHO cells assessed as increase in KCl-induced 86Rb+ efflux incubated for 10 mins prior to KCl-induction by liquid scintillation counting; type: functional, cell-based
# Chain of Voltage-gated potassium channel, KQT; KCNQ2(Kv7.2)/KCNQ3(Kv7.3) (O43526 whole entry): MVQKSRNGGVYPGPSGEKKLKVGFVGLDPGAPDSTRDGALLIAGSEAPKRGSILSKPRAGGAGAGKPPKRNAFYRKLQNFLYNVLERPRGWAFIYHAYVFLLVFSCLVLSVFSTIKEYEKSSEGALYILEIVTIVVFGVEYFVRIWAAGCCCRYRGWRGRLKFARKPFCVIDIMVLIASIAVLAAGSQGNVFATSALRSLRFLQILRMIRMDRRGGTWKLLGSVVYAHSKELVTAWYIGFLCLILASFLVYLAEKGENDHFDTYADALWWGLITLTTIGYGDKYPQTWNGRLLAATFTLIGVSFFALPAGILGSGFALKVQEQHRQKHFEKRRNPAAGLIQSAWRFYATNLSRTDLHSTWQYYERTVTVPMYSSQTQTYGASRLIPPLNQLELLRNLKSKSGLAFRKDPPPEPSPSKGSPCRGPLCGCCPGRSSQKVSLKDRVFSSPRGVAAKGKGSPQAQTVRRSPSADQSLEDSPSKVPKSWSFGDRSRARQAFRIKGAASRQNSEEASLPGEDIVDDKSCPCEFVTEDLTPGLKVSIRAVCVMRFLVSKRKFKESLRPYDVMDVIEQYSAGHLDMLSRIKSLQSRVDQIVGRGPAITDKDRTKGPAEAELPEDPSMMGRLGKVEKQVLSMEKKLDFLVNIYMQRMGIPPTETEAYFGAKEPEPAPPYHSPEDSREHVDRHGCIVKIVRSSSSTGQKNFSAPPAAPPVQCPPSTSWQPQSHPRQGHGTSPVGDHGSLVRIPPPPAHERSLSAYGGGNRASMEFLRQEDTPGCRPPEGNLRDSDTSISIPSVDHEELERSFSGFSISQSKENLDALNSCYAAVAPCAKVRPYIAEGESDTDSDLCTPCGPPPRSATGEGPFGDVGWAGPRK
# Chain of Voltage-gated potassium channel, KQT; KCNQ2(Kv7.2)/KCNQ3(Kv7.3) (O43525 whole entry): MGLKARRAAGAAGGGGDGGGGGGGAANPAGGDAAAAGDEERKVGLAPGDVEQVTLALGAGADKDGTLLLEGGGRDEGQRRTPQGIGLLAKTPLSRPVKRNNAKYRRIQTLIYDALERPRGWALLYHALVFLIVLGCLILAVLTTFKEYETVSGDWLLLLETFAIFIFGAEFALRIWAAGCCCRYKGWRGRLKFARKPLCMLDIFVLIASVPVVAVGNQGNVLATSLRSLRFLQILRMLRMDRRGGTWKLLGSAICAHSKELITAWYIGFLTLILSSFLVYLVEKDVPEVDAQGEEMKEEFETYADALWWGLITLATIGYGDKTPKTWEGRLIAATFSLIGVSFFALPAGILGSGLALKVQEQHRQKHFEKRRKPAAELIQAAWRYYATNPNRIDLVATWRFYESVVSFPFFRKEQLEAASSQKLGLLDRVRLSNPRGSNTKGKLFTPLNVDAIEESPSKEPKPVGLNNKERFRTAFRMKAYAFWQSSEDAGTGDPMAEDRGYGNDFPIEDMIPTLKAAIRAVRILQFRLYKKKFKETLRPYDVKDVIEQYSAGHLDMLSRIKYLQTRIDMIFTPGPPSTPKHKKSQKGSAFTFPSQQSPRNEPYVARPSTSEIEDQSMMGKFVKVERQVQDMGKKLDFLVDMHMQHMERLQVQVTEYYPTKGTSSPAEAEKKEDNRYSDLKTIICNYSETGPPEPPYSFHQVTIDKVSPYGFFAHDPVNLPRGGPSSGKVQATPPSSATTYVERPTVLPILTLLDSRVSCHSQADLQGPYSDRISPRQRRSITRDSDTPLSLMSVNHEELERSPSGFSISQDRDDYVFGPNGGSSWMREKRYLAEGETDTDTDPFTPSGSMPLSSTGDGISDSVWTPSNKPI
# [2] = biological target: Voltage-gated potassium channel, IKs; KCNQ1(Kv7.1)/KCNE1(MinK) (Homo sapiens, UniProt P15382+P51787); experiment: Antagonist activity at KCNQ1/MINK expressed in CHO cells assessed as inhibition of KCl-induced 86Rb+ efflux incubated for 10 mins prior to KCl-induction by liquid scintillation counting; type: functional, cell-based
# Chain of Voltage-gated potassium channel, IKs; KCNQ1(Kv7.1)/KCNE1(MinK) (P51787 whole entry): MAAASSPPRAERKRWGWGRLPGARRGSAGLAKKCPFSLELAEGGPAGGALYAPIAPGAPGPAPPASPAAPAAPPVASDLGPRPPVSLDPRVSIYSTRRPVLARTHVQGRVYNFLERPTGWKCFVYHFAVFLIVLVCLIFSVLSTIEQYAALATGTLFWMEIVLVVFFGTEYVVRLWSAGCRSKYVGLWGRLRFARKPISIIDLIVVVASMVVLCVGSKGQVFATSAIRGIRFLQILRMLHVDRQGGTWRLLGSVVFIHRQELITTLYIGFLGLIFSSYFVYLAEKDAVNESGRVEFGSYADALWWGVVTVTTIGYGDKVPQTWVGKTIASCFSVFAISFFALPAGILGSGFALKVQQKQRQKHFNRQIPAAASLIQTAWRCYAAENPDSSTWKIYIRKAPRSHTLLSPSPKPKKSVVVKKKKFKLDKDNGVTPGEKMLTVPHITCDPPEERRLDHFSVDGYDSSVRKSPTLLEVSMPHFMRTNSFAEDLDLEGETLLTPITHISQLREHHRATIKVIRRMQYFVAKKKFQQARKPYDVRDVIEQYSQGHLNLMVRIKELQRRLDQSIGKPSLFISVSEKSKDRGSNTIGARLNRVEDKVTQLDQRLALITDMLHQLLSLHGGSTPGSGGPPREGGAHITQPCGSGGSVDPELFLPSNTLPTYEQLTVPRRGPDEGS
# [3] = biological target: Voltage-gated potassium channel KCNQ3/KCNQ5 (Homo sapiens, UniProt O43525+Q9NR82); experiment: Agonist activity at KCNQ3/KCNQ5 expressed in CHO cells increase in KCl-induced 86Rb+ efflux incubated for 10 mins prior to KCl-induction by liquid scintillation counting; type: functional, cell-based
# Chain of Voltage-gated potassium channel KCNQ3/KCNQ5 (O43525 whole entry): as the sequence (O43525 whole entry) above
# Chain of Voltage-gated potassium channel KCNQ3/KCNQ5 (Q9NR82 whole entry): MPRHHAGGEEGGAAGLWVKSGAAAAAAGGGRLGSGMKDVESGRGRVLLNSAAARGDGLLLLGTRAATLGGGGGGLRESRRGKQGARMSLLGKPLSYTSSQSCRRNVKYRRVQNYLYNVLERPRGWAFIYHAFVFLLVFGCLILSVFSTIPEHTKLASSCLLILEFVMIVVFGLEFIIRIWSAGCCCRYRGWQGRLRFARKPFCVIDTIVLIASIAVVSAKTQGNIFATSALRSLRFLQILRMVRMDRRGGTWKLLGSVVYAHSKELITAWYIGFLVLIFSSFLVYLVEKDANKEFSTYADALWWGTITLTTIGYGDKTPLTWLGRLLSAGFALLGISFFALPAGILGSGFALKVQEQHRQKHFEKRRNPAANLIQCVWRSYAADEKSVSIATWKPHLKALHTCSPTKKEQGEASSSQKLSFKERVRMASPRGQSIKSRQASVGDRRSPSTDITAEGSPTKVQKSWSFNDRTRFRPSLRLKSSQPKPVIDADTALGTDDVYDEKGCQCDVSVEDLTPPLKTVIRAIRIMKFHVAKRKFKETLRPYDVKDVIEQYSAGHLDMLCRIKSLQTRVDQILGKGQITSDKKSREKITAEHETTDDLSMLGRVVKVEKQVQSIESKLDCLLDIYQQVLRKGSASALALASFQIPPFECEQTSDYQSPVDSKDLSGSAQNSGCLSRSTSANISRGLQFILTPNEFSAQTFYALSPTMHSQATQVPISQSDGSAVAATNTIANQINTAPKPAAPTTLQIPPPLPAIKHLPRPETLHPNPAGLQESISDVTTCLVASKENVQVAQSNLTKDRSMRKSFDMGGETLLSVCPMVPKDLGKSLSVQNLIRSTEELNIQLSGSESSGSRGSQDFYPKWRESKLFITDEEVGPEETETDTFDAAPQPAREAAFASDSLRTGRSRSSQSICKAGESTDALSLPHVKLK
# [4] = tested on: Rattus norvegicus; experiment: Toxicity in rat assessed as nonhemolytic anemia after 28 days administered with repeated doses; type: organism-based; conditions: in vivo, 672 h
# [5] = tested on: Rattus norvegicus; experiment: Antiepileptic activity in po dosed Sprague-Dawley rat assessed as latency in PTZ-induced seizure administered 30 mins prior to PTZ-challenge measured up to 15 minutes; type: functional
# [6] = tested on: Cynomolgus monkey; experiment: Toxicity in cynomolgus monkey assessed as nonhemolytic anemia after 28 days administered with repeated doses; type: organism-based, Macaca fascicularis; conditions: in vivo, 672 h
# [7] = tested on: Rattus norvegicus; experiment: Antiepileptic activity in po dosed Wistar rat assessed as latency in maximum electric shock-induced hind limb extension administered 30 mins prior to electric shock-challenge measured up to 6 secs; type: functional; conditions: Hindlimb
# [8] = tested on: Rattus norvegicus; experiment: Toxicity in po dosed rat assessed as nonhemolytic anemia after 14 days; type: organism-based; conditions: in vivo, 336 h
# [9] = Agonist activity at KCNQ expressed in CHO cells assessed as increase in KCl-induced 86Rb+ efflux incubated for 10 mins prior to KCl-induction by liquid scintillation; type: functional, cell-based
# [10] = tested on: Rattus norvegicus; experiment: Volume of distribution during terminal phase in Sprague-Dawley rat at 2 mg/kg, iv; type: ADME, organism-based; set-up: dose 2 mg/kg, route intravenous; conditions: in vivo
# Outline: (§1)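 Rats received a single 2 mg/kg intravenous dose. Half-life and clearance were determined, and volume of distribution (Vz) was calculated from the terminal phase.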
# [11] = Half life in Sprague-Dawley rat at 2mg/kg, iv; type: ADME, organism-based; conditions: in vivo; outline: as §1
# [12] = Clearance in Sprague-Dawley rat at 2mg/kg, iv; type: ADME, organism-based; conditions: in vivo; outline: as §1
# [13] = Inhibition of L-type calcium channel
# [14] = biological target: Sodium channel protein type 5 subunit alpha (Homo sapiens, UniProt Q14524); experiment: Inhibition of NaV1.5
# [15] = Tmax in Sprague-Dawley rat at 2 mg/kg, po; type: ADME, organism-based; set-up: dose 2 mg/kg, route oral; conditions: in vivo
# [16] = Activity at GABA(A) gated channel at 10 uM
# [17] = Selectivity ratio of EC50 for KCNQ3/KCNQ5 to EC50 for KCNQ2/KCNQ3
# [18] = biological target: Voltage-gated inwardly rectifying potassium channel KCNH2 (Homo sapiens, UniProt Q12809); experiment: Inhibition of human ERG
# Chain of Voltage-gated inwardly rectifying potassium channel KCNH2 (Q12809 whole entry): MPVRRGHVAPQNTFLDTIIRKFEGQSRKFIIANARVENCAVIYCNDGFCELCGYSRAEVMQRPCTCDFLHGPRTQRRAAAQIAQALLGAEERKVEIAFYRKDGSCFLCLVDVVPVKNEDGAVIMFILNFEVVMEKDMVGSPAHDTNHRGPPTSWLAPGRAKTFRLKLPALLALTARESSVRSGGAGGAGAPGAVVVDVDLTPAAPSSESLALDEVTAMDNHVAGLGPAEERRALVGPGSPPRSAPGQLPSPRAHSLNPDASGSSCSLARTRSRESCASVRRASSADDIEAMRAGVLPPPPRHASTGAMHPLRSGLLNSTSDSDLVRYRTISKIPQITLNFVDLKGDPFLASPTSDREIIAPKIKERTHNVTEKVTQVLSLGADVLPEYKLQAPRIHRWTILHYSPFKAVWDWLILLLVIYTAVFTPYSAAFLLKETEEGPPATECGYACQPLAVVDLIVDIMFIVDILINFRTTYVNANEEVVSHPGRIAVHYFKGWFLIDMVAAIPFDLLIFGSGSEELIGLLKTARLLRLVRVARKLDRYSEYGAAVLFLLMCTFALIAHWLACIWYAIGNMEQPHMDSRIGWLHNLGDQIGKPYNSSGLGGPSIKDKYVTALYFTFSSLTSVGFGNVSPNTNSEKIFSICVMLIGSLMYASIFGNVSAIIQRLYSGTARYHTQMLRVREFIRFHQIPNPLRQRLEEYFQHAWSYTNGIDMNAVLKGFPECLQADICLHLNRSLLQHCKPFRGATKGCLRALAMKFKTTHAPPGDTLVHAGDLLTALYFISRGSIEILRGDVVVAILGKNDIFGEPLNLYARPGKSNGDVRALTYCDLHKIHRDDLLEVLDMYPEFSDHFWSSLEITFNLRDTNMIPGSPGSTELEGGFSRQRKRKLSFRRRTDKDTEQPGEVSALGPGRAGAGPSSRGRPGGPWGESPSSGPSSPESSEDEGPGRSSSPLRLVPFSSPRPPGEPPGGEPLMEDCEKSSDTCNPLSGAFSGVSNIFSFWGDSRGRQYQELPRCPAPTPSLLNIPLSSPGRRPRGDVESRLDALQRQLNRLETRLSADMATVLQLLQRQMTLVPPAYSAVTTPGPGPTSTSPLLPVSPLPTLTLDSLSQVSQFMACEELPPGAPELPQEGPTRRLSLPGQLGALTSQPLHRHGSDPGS
# [19] = Oral bioavailability in Sprague-Dawley rat at 2 mg/kg; type: ADME, organism-based; conditions: in vivo
Compound,EC50 [1] [µM],IC50 [2] [µM],further results
O=C(Nc1ccc(O)nc1)c1ccc(F)c(F)c1,> 10,,
O=C(Nc1ccc(Cl)nc1)c1ccc(NCCc2ccccc2)c(F)c1,0.18,> 100,
O=C(Nc1ccc(Cl)nc1)c1ccc(Sc2ccc(F)cc2)c(F)c1,0.08,> 100,
O=C(Nc1ccc(F)nc1)c1ccc(F)c(F)c1,4.8,,
CC(C)CSc1ccc(C(=O)Nc2ccc(Cl)nc2)cc1F,0.14,> 100,
N#Cc1ccc(C(=O)Nc2ccc(Cl)nc2)cc1F,1.1,51,
COc1ccc(C(=O)Nc2ccc(Cl)nc2)cc1F,3.2,> 100,
O=C(Nc1ccc(Cl)nc1)c1ccccc1F,> 10,,
O=C(Nc1cnc(Cl)nc1)c1ccc(Cl)c(F)c1,0.41,49,EC50 [3]: 9 µM
O=C(Nc1ccc(C(F)(F)F)nc1)c1ccc(F)c(F)c1,> 10,,
O=C(Nc1ccc(Cl)nc1)c1ccc(F)c(F)c1,0.38,41,Activity [4]: Toxic; ED50 [5]: 2.2 mg/kg; Activity [6]: Toxic; ED50 [7]: 1.5 mg/kg; Activity [8]: Toxic
O=C(Nc1ccc(Cl)nc1)c1cccc(F)c1F,> 10,,
O=C(Nc1ccc(Cl)nc1)c1ccc(C(F)(F)F)cc1,0.32,2.9,
O=C(Nc1ccccn1)c1ccc(Cl)c(Cl)c1,,,EC50 [9]: > 10 µM
O=C(Nc1cccnc1)c1ccc(Cl)c(Cl)c1,,,EC50 [9]: 6 µM
O=C(Nc1ccc(Cl)nc1)c1cccc(F)c1,1.1,77,
O=C(Nc1ccc(Cl)nc1)c1ccc(F)c(Cl)c1,0.19,22,
O=C(Nc1ccc(Cl)nc1)c1ccc(F)c(C(F)(F)F)c1,0.42,3.4,
O=C(Nc1cnc(Cl)nc1)c1cccc(C(F)(F)F)c1,4.3,35,EC50 [3]: 28 µM
O=C(Nc1ccc(Cl)nc1)c1ccc(Cl)c(Cl)c1,0.67,17,
O=C(Nc1ccc(Cl)nc1)c1ccc(S(=O)(=O)Cc2ccc(F)cc2)c(F)c1,0.16,> 100,
O=C(Nc1ccncc1)c1ccc(Cl)c(Cl)c1,,,EC50 [9]: > 10 µM
O=C(Nc1ccc(NC2CC2)nc1)c1ccc(F)c(F)c1,2.7,,
O=C(Nc1ccc(Cl)nc1)c1ccc(Cl)c(F)c1,0.08,15,
CCOc1ccc(C(=O)Nc2ccc(Cl)nc2)cc1F,0.57,> 100,
O=C(Nc1ccc(Cl)nc1)c1ccc(Oc2ccccc2)c(F)c1,0.03,1.3,
COc1ccc(NC(=O)c2ccc(F)c(F)c2)cn1,> 10,,
Cc1ccc(C(=O)Nc2ccc(Cl)nc2)cc1F,0.28,33,

Compound,EC50 [1] [µM],IC50 [2] [µM],further results
O=C(Nc1ccc(Cl)nc1)c1ccc(Oc2ccccc2)cc1,0.01,1.9,
O=C(Nc1cnc(Cl)nc1)c1ccc(F)c(F)c1,0.69,> 100,Vz/F [10]: 1.804 L/kg; half-life [11]: 72 min; clearance [12]: 17.3 mL/min/kg; IC50 [13]: > 30 µM; ED50 [5]: < 1 mg/kg; ED50 [7]: 1.5 mg/kg; IC50 [14]: > 30 µM; Tmax [15]: 30 min; EC50 [3]: 14.3 µM; Activity [16]: inactive; Ratio EC50 [17]: 20; IC50 [18]: > 30 µM; bioavailability [19]: 63%
Cc1ccc(NC(=O)c2ccc(F)c(F)c2)cn1,6.8,,
Cc1ccc(C(=O)Nc2cnc(Cl)nc2)cc1F,0.6,93,EC50 [3]: 10 µM
O=C(Nc1ccc(Cl)nc1)c1ccc(-c2ccccc2)cc1,0.26,> 30,
O=C(Nc1ccc(Cl)nc1)c1cccc(C(F)(F)F)c1,0.39,5.8,
N#Cc1ccc(NC(=O)c2ccc(F)c(F)c2)cn1,10,,
O=C(Nc1cnc(Cl)nc1)c1cccc(F)c1,7.2,> 100,EC50 [3]: 23 µM
O=C(Nc1ccc(Cl)nc1)c1ccc(S(=O)(=O)c2ccc(F)cc2)c(F)c1,0.07,> 100,
NS(=O)(=O)c1ccc(C(=O)Nc2ccc(Cl)nc2)cc1,> 10,,
CC(C)Sc1ccc(C(=O)Nc2ccc(Cl)nc2)cc1F,0.11,5.8,
O=C(Nc1ccc(Cl)nc1)c1ccccc1,1.6,> 100,
O=C(Nc1cnc(Cl)nc1)c1cccc(Cl)c1,1.1,78,EC50 [3]: 14 µM
O=C(Nc1ccccc1)c1ccc(Cl)c(Cl)c1,,,EC50 [9]: > 10 µM
O=C(Nc1ccc(Cl)nc1)c1cccc(Cl)c1,0.27,41,
O=C(Nc1ccc(Cl)nc1)c1ccc(C(F)(F)F)c(F)c1,0.37,3.4,
CC(C)Oc1ccc(C(=O)Nc2ccc(Cl)nc2)cc1F,0.17,> 100,
CC(C)CS(=O)(=O)c1ccc(C(=O)Nc2ccc(Cl)nc2)cc1F,0.26,54,
O=C(Nc1ccc(Cl)nc1)c1ccc(Cl)cc1,,15,
N#Cc1cccc(C(=O)Nc2ccc(Cl)nc2)c1,> 10,,
COc1cccc(C(=O)Nc2ccc(Cl)nc2)c1,5.5,,
O=C(Nc1ccc(N2CCOCC2)nc1)c1ccc(F)c(F)c1,7.8,,
O=C(Nc1ccc(N2CCCC2)nc1)c1ccc(F)c(F)c1,0.48,,
CSc1ccc(NC(=O)c2ccc(F)c(F)c2)cn1,> 10,,
O=C(Nc1ccc(Cl)nc1)c1ccc(F)cc1,0.98,66,
O=C(Nc1ccc(Cl)nc1)c1ccc(SCc2ccc(F)cc2)c(F)c1,1.6,> 100,
Cc1ccc(C(=O)Nc2ccc(Cl)nc2)cc1C,0.69,> 100,
